Test results taken from BindingDB's records for doi:10.1021/jm950797i (Medichem Research, 1996).

Experiments:
[1] = molecular target: T1, Gag-Pol polyprotein [489-587] (Human immunodeficiency virus 1, UniProt P04585); assay: Inhibitory activity against DNA -dependent DNA polymerase (DDDP) of HIV-1 RT Nucleic Acid polymerase
T1 construct: 489-587
Outline: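 Dimeric (p66/p51) HIV-1 RT in the RT buffer, reacted 1 h at 37 °C. Template was activated calf thymus DNA (final 20 µg/mL), with dATP, dCTP and dGTP each at final 50 µM plus 5 µCi [3H]TTP. Acid-insoluble label was counted by scintillation. Prescreened at 200 µg/mL, then 10 half-log concentrations in duplicate; IC50 read from dose-response curves.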

[2] = molecular target: T1, Gag-Pol polyprotein [489-587]; assay: Inhibitory activity against RNA-dependent DNA polymerase (RDDP) of HIV-1 RT Nucleic Acid polymerase
Outline: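 Purified dimeric (p66/p51) HIV-1 RT (0.08 µg) in pH 8.0 Tris-HCl with KCl, MgCl2, DTT, glutathione, EGTA and BSA. Template-primer was 41 µM poly(rA) with 9.5 µM oligo(dT), plus 20 µM TTP and [3H]TTP. Incubated 1 h at 37 °C, stopped at 80 °C, and counted on filters. Prescreened at 200 µg/mL; IC50 taken from 10 half-log doses in duplicate.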

[3] = molecular target: T1, Gag-Pol polyprotein [489-587]; assay: Inhibitory activity against TIBO-resistant HIV-1 RT Nucleic Acid polymerase

| Structure (SMILES) | IC50 [1] [µM] | IC50 [2] [µM] | IC50 [3] [µM] |
| --- | --- | --- | --- |
| CCCc1cc(=O)oc2c3c(c4c(c12)OC(C)(C)C=C4)O[C@@H](C)[C@H](C)[C@@H]3O | 156 | 27.8 | – |
| CCCc1cc(=O)oc2c3c(c4c(c12)OC(C)(C)C=C4)O[C@H](C)[C@@H](C)[C@@H]3O [(10R,11S,12S)-12-Hydroxy-6,6,10,11-tetramethyl-4-propyl-11,12-dihydro-6H,10H-dipyrano[2,3-f;2',3'-h]chromen-2-one] | 0.38 | – | 10.1 |
| CCCc1cc(=O)oc2c3c(c4c(c12)OC(C)(C)C=C4)O[C@@H](C)C(C)[C@@H]3O (stereo partly drawn) [(10S,12S)-12-Hydroxy-6,6,10,11-tetramethyl-4-propyl-11,12-dihydro-6H,10H-dipyrano[2,3-f;2',3'-h]chromen-2-one] | 0.7 | 0.97 | 17.6 |
